Laboratory results as given in ChEMBL document CHEMBL1127051, “Vanilloids. 1. Analogs of capsaicin with antinociceptive and antiinflammatory activity” (J Med Chem, 1993).

How the values were obtained:
Mus musculus [1] = assay: Percentage inhibition in mouse by using Croton oil-inflamed mouse ear test (topical dosing).; format: functional; parameters: concentration or dose not given beside the values
In short: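 Male Cox ICR mice (25–35 g), 10 per group. Left ear given 25 μL of 1% compound in ethanol, repeated ~17 h later; 1 h after that, both ears given 25 μL 2% croton oil. After 4 h, 5 mm ear punches weighed. % inhibition = [(C − T1)/C]×100, using left-minus-right weight differences versus vehicle controls.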

[2] = Acute toxicity after intraperitoneal dose at 50 mg/kg in mice; format: organism-based; parameters: dose 50 mg/kg, route intraperitoneal; conditions: mouse, in vivo, ip, read-out: Lethality
In short: (§1)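 Single intraperitoneal dose at the listed mg/kg; acute toxicity scored as % lethality = number of deaths / number of animals dosed, 7–10 animals per group.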

Mus musculus [3] = organism: Mus musculus; assay: Ratio of the number of responders to the number of animals tested; 0/8; format: functional
Rattus norvegicus [4] = assay: Percentage analgesia by rat hot plate test after oral administration at 300 mg/kg.; format: functional
In short: (§2)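 Rats fasted 18 h, prescreened on a 55 ± 0.5 °C hot plate (latency <12 s, else lowest <30 s) to set the 0 h value. Groups of 8 dosed orally in sesame oil (1 mL/200 g); latency read at 1.5, 3, 5 h (24 h if persisting). %analgesia = [(LT(t) − LT(0))/(60 − LT(0))]×100, taken at the time of maximal latency.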

Mus musculus [5] = assay: Latency time measured by mouse hot plate test after subcutaneous administration at 200 mg/kg; format: functional; parameters: unit: s
In short: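 Male CF-1 mice, 8 per group, given test agent sc in 0.2 mL ethanol/Tween-80/saline (10/10/80); dose 0.68 mmol (200 mg/kg for capsaicin). Placed on copper surface held at 55 ± 0.5 °C. Paw-response latency (s) reported as group mean ± SD; pretest latency ~5 s.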

[6] = (§3) Acute toxicity after intraperitoneal dose at 200 mg/kg in mice; format: organism-based; parameters: dose 200 mg/kg, route intraperitoneal; conditions: mouse, in vivo, ip, read-out: Lethality; in short: as §1
[7] = Acute toxicity after intraperitoneal dose at 15 mg/kg in mice; format: organism-based; parameters: dose 15 mg/kg, route intraperitoneal; conditions: mouse, in vivo, ip, read-out: Lethality; in short: as §1
Mus musculus [8] = organism: Mus musculus; assay: Ratio of the number of responders to the number of animals tested; 2/8; format: functional
Mus musculus [9] = organism: Mus musculus; assay: Ratio of the number of responders to the number of animals tested; 6/6; format: functional
Mus musculus [10] = assay: as §3; format: functional; in short: as §1
Mus musculus [11] = organism: Mus musculus; assay: Ratio of the number of responders to the number of animals tested; 5/5; format: functional
Mus musculus [12] = organism: Mus musculus; assay: Ratio of the number of responders to the number of animals tested; 6/7; format: functional
In short: (§4)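 Male CF-1 mice, 8 per group, dosed sc in 0.2 mL ethanol/Tween-80/saline (10/10/80). Latency read on a copper hot plate held at 55 ± 0.5 °C, with a pretest latency of about 5 s; reported as mean latency (s) ± SD. A responder is an animal whose latency exceeds the vehicle-control mean plus 2 SD; response = responders/animals tested.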

Mus musculus [13] = assay: Latency time measured by mouse hot plate test after subcutaneous administration at 40 mg/kg; format: functional; in short: as §4
Mus musculus [14] = organism: Mus musculus; assay: Ratio of the number of responders to the number of animals tested; 4/8; format: functional
Mus musculus [15] = organism: Mus musculus; assay: Ratio of the number of responders to the number of animals tested; 6/8; format: functional
[16] = Acute toxicity after intraperitoneal dose at 100 mg/kg in mice; format: organism-based; parameters: dose 100 mg/kg, route intraperitoneal; conditions: mouse, in vivo, ip, read-out: Lethality; in short: as §1
Mus musculus [17] = organism: Mus musculus; assay: Ratio of the number of responders to the number of animals tested; 7/8; format: functional
[18] = Acute toxicity after intraperitoneal dose at 400 mg/kg in mice; format: organism-based; parameters: dose 400 mg/kg, route intraperitoneal; conditions: mouse, in vivo, ip, read-out: Lethality; in short: as §1
Mus musculus [19] = organism: Mus musculus; assay: Ratio of the number of responders to the number of animals tested; 5/8; format: functional
Rattus norvegicus [20] = assay: Percentage analgesia by using rat hot plate test after oral administration at 150 mg/kg; format: functional; in short: as §2
Mus musculus [21] = organism: Mus musculus; assay: Ratio of the number of responders to the number of animals tested; 8/8; format: functional
[22] = Acute toxicity after intraperitoneal dose at 8 mg/kg in mice; format: organism-based; parameters: dose 8 mg/kg, route intraperitoneal; conditions: mouse, in vivo, ip, read-out: Lethality; in short: as §1
[23] = Acute toxicity after intraperitoneal dose at 50 mg/kg; format: organism-based; parameters: dose 50 mg/kg, route intraperitoneal; conditions: mouse, in vivo, ip, read-out: Lethality; in short: as §1

Row | SMILES | Inhibition (Mus musculus [1]) [%] | Analgesia (Rattus norvegicus [4]) [%] | Latency (Mus musculus [5]) | further results
1 | CCCCCCCCCCCCCCCCCC(=O)NCc1ccc(O)c(OC)c1 | 11.3 | 3 | 5.9 | mortality [2]: 0%; Response (Mus musculus [3]): 0
2 | CCCCCCC/C=C\CCCCCCCCCC(=O)NCc1ccc(O)c(OC)c1 | 76.9 | 43 | 35.7 | mortality [6]: 40%
3 | CCCCCCC/C=C/CCCCCCCCC(=O)NCc1ccc(O)c(OC)c1 | 10.9 | 37 | 7.1 | mortality [6]: 60%; Response (Mus musculus [3]): 0
4 | CCCC/C=C\CCCCCCCCNC(=O)Cc1ccc(O)c(OC)c1 |  | 74 |  | 
5 | CCCCCCCCCCNC(=O)Cc1ccc(O)c(OC)c1 | 58.1 |  | 5.3 | mortality [7]: 100%
6 | COc1cc(CNC(=O)CCCCc2ccccc2)ccc1O | 56.4 |  | 12.2 | mortality [2]: 90%
7 | CCCCCCCC/C=C/CCCCCCCCNC(=O)Cc1ccc(O)c(OC)c1 |  | 95 |  | 
8 | CCCCCCCC/C=C\CCCCCCCNC(=O)Cc1ccc(O)c(OC)c1 |  | 66 |  | 
9 | CCCCCc1ccc(C(=O)NCc2ccc(O)c(OC)c2)cc1 | 9.3 |  | 6.9 | mortality [2]: 60%
10 | CCCCCCCC#CCCCCCCCCC(=O)NCc1ccc(O)c(OC)c1 | 50.3 | 15 | >18.6 | mortality [6]: 70%; Response (Mus musculus [8]): 2
11 | COc1cc(CC(=O)NC2CCCCCCC2)ccc1O | 34.7 | 4 | 34.2 | Response (Mus musculus [9]): 6; mortality [6]: 80%
12 | CCCCCCCC[C@H]1O[C@@H]1CCCCCCCC(=O)NCc1ccc(O)c(OC)c1 | 26 |  | 10.7 | Lethality (Mus musculus [10]): 60%
13 | COc1cc(CNC(=O)CCCCCCc2ccccc2)ccc1O | 46.2 | 1 | 6.8 | mortality [2]: 60%
14 | CCCCCCCCCC(=O)CCCCCCCC(=O)NCc1ccc(O)c(OC)c1 |  |  | 11.2 | 
15 | CCCCC/C=C\C/C=C\CCCCCCCCNC(=O)Cc1ccc(O)c(OC)c1 |  | 89 |  | 
16 | CCCCCCCCCC(=O)NCc1ccc(O)c(OC)c1 | 71.4 |  | >43 | mortality [2]: 80%; Response (Mus musculus [11]): 5
17 | C#CCCCCCCCCC(=O)NCc1ccc(O)c(OC)c1 | 36.4 | 15 | 17.1 | mortality [2]: 90%
18 | COc1cc(CNC(=O)CCCC/C=C\C(C)C)ccc1O [ZUCAPSAICIN] | 79.5 | 0 |  | Response (Mus musculus [12]): 6; Latency (Mus musculus [13]): >39.9
19 | CCCCCCC/C=C\CCCCCCCCCCCCC(=O)NCc1ccc(O)c(OC)c1 | 29 |  |  | mortality [6]: 0%
20 | CCCCCCCC[C@H]1O[C@H]1CCCCCCCC(=O)NCc1ccc(O)c(OC)c1 | 54.5 | 5 | 13.5 | mortality [6]: 40%
21 | CCCCCCCNC(=O)Cc1ccc(O)c(OC)c1 | 69.4 |  | 41.1 | mortality [7]: 100%
22 | COc1cc(CNC(=O)CCCc2ccccc2)ccc1O | 40.9 |  | 5.6 | mortality [2]: 75%
23 | CCCCCC(=O)NCc1ccc(O)c(OC)c1 | 33.6 |  | 16.8 | mortality [2]: 60%; Response (Mus musculus [14]): 4
24 | CCCCCCCCCNC(=O)Cc1ccc(O)c(OC)c1 | 80.7 |  | 22.3 | mortality [7]: 86%
25 | CCCC/C=C/C/C=C\CCCCCCCCC(=O)NCc1ccc(O)c(OC)c1.CCCCC/C=C/C=C\CCCCCCCCC(=O)NCc1ccc(O)c(OC)c1 | 66.8 | 34 | >36.6 | Response (Mus musculus [15]): 6; mortality [6]: 0%

Row | SMILES | Inhibition (Mus musculus [1]) [%] | Analgesia (Rattus norvegicus [4]) [%] | Latency (Mus musculus [5]) | further results
26 | CCCCC(=O)NCc1ccc(O)c(OC)c1 | 24.2 |  | 9.6 | mortality [16]: 60%; Response (Mus musculus [8]): 2
27 | CCCCCCCCCC/C=C/CCCCCC(=O)NCc1ccc(O)c(OC)c1 | 26.7 | 27 | 11.5 | mortality [6]: 60%; Response (Mus musculus [8]): 2
28 | CCCCCCCCCC/C=C\CCCCCC(=O)NCc1ccc(O)c(OC)c1 | 68.4 | 37 | 46.1 | mortality [6]: 30%
29 | C=C(CCCCCCCCC)CCCCCCCC(=O)NCc1ccc(O)c(OC)c1 | 96.2 | 67 | >22.8 | mortality [6]: 60%; Response (Mus musculus [8]): 2
30 | CCCCCC/C=C\CCCCCCCCNC(=O)Cc1ccc(O)c(OC)c1 |  | 88 |  | 
31 | CCCCCCNC(=O)Cc1ccc(O)c(OC)c1 | -5.8 |  | 40.7 | 
32 | CCCCCCC/C=C\CCCCCCCCC(=O)NCc1ccc(O)c(OC)c1 | 81.7 | 69 | >38.5 | Response (Mus musculus [17]): 7; mortality [18]: 30%
33 | C=CCCCCCCCCNC(=O)Cc1ccc(O)c(OC)c1 | 98.9 | 29 | 32.4 | mortality [16]: 90%; Response (Mus musculus [19]): 5
34 | CCCCCC/C=C\CCCCCCCCCCNC(=O)Cc1ccc(O)c(OC)c1 |  |  |  | Analgesia (Rattus norvegicus [20]): 62%
35 | CCCCC/C=C\CCCCCCCCCCC(=O)NCc1ccc(O)c(OC)c1 | 60 |  | >39.9 | Response (Mus musculus [21]): 8; mortality [6]: 30%
36 | CCCCCCCCCCCCCC/C=C\CC(=O)NCc1ccc(O)c(OC)c1 |  |  | 7.5 | Response (Mus musculus [3]): 0
37 | CCCC(=O)NCc1ccc(O)c(OC)c1 | 3.2 |  | 10.8 | mortality [16]: 40%; Response (Mus musculus [14]): 4
38 | CCCCC/C=C\CCCCCCCCC(=O)NCc1ccc(O)c(OC)c1 | 79.3 |  | >48.8 | Response (Mus musculus [17]): 7; mortality [6]: 10%
39 | CCCC/C=C/CCCCCCCC(=O)NCc1ccc(O)c(OC)c1 |  | 22 |  | 
40 | CCCCCCC(=O)NCc1ccc(O)c(OC)c1 | 33.7 |  | 29.8 | Response (Mus musculus [15]): 6; mortality [2]: 85%
41 | CCCCCCCCC(=O)NCc1ccc(O)c(OC)c1 [NONIVAMIDE] | 72.3 | 17 | >31.2 | Response (Mus musculus [21]): 8; mortality [22]: 50%
42 | CCCCCCCC/C=C\CCCCCCCCNC(=O)Cc1ccc(O)c(OC)c1 | 95.5 | 74 | 27.9 | Response (Mus musculus [17]): 7; mortality [6]: 50%
43 | CCCCCCCCCCCC(=O)NCc1ccc(O)c(OC)c1 | 48.1 |  | 9.9 | mortality [7]: 25%; mortality [23]: 100%; Response (Mus musculus [3]): 0
44 | CCCCCCCCCC(C)CCCCCCCC(=O)NCc1ccc(O)c(OC)c1 (stereo not drawn) | 88.3 |  | 26.9 | mortality [16]: 40%; Response (Mus musculus [14]): 4
45 | CCCCCCCC/C=C\CCCCCCCCCCCCCC(=O)NCc1ccc(O)c(OC)c1 | 48 |  | 6.1 | Response (Mus musculus [3]): 0
46 | CCCCCCCC(=O)NCc1ccc(O)c(OC)c1 | 45.8 |  | >51.3 | Response (Mus musculus [9]): 6; mortality [2]: 90%
47 | CCCCCCCCCCC(=O)NCc1ccc(O)c(OC)c1 | 29.6 |  | 47.7 | Response (Mus musculus [17]): 7; mortality [2]: 80%
48 | COc1cc(CNC(=O)CCCCCc2ccccc2)ccc1O | 57.6 |  | 6.2 | mortality [2]: 70%
49 | CCCCCCCCCCCCNC(=O)Cc1ccc(O)c(OC)c1 | 55.3 |  | 5 | mortality [2]: 0%
